From ChEMBL document CHEMBL2412988, “Synthesis, pH-dependent, and plasma stability of meropenem prodrugs for potential use against drug-resistant tuberculosis” (Bioorg Med Chem, 2013)

Experiments:
[1] = Half life in MES buffer at 100 uM at pH 6 by HPLC analysis; assay type: physicochemical; details: pH 6, 100 µM
Method in brief: (§1)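 Meropenem or prodrug at 100 µM final (from a 5.0 mM DMSO stock) incubated at 37 °C in triplicate in simulated gastric fluid pH 1.2, 100 mM MES pH 6.0, or pH 7.4 buffer, after 2 min buffer pre-warming. Aliquots taken at 0–120 min and injected directly onto reversed-phase HPLC with UV at 300 nm. Half-life, % prodrug remaining at 120 min, or species concentration over time was reported.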

[2] = Half life in HEPES buffer at 100 uM at pH 7.4 by HPLC analysis; assay type: physicochemical; details: pH 7.4, 100 µM; method in brief: as §1
[3] = Chemical stability of the compound in simulated gastric fluid assessed as compound remaining at 10 uM after 60 mins at pH 1.2; assay type: physicochemical; details: read-out: Stability
[4] = system: Plasma; assay: (§2) Half life in human plasma at 5 mM by HPLC analysis; assay type: ADME, cell-free; details: 5000 µM
[5] = Half life in Dunkin-Hartley guinea pig plasma at 5 mM by HPLC analysis; assay type: ADME, cell-free, Cavia porcellus; details: for t1/2: 5000 µM
Method in brief: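 Pooled plasma from female Dunkin Hartley guinea pigs was pre-warmed 2 min at 37 °C, then prodrug was added from a 5.0 mM stock. Runs were in triplicate. Aliquots were taken at 0, 2.5, 5, 10, 15 and 30 min, quenched with an equal volume of acetonitrile, filtered and analysed by reversed-phase HPLC at 300 nm for half-life.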

[6] = Prodrug stability in MES buffer assessed as prodrug remaining at 100 uM after 120 mins at pH 6 by HPLC analysis; assay type: physicochemical; details: pH 6, 2 h; method in brief: as §1
[7] = Prodrug stability in HEPES buffer assessed as prodrug remaining at 100 uM after 120 mins at pH 7.4 by HPLC analysis; assay type: physicochemical; details: pH 7.4, 2 h; method in brief: as §1
[8] = Half life in simulated gastric fluid at 100 uM at pH 1.2 by HPLC analysis; assay type: physicochemical; details: for t1/2: simulated gi fluid, pH 1.2, 100 µM; method in brief: as §1
[9] = Chemical stability of the compound in simulated gastric fluid assessed as drug degradation at 10 uM after 30 mins at pH 1.2; assay type: physicochemical; details: read-out: Drug degradation
[10] = Lipophilicity, log D of the compound; assay type: physicochemical; details: octanol/water
[11] = Stability in HEPES buffer assessed as prodrug conversion to 1-Benzosuberol at pH 7.4 by HPLC analysis; assay type: physicochemical
[12] = Stability in HEPES buffer assessed as prodrug conversion to meropenem at pH 7.4 by HPLC analysis; assay type: physicochemical; method in brief: as §1
[13] = as §2; assay type: ADME, cell-free

C[C@@H](O)[C@H]1C(=O)N2C(C(=O)OCOC(=O)O[C@H]3CCCc4ccccc43)=C(S[C@@H]3CN[C@H](C(=O)N(C)C)C3)[C@H](C)[C@H]12
t1/2 [1]: 0.9 min
t1/2 [2]: 1.4 min

C[C@@H](O)[C@H]1C(=O)N2C(C(=O)O)=C([C@H]3CCCO3)S[C@H]12 [FAROPENEM]
remaining at 1 h, 10 µM [3]: 70%

C[C@@H](O)[C@H]1C(=O)N2C(C(=O)OCOC(=O)OC3Cc4ccccc4C3)=C(S[C@@H]3CN[C@H](C(=O)N(C)C)C3)[C@H](C)[C@H]12
t1/2 [4]: 4.3 min
t1/2 [5]: 0.9 min
Stability [6]: 96%
Stability [7]: 70%
t1/2 [8]: 13 min

C[C@@H](O)[C@H]1C(=O)N2C(C(=O)OCOC(=O)O[C@H]3CCc4ccccc43)=C(S[C@@H]3CN[C@H](C(=O)N(C)C)C3)[C@H](C)[C@H]12
t1/2 [2]: < 1 min

CC(C)OC(=O)OC(C)OC(=O)C1=C(S[C@@H]2CN[C@H](C(=O)N(C)C)C2)[C@H](C)[C@@H]2[C@@H]([C@@H](C)O)C(=O)N12 (single isomer, unassigned; diastereomer 1)
t1/2 [4]: 108 min
t1/2 [5]: 6.5 min
Stability ([6]; 2 h): 94%
Stability ([7]; 2 h): 90%
t1/2 [8]: 8.8 min

Nc1nc(/C(=C/CC(=O)O)C(=O)N[C@@H]2C(=O)N3C(C(=O)O)=CCS[C@H]23)cs1 [CEFTIBUTEN]
remaining at 1 h, 10 µM [3]: 94%

C[C@@H](O)[C@H]1C(=O)N2C(C(=O)O)=C(S[C@@H]3CN[C@H](C(=O)N(C)C)C3)[C@H](C)[C@H]12 [MEROPENEM]
remaining at 1 h, 10 µM [3]: 5%
degraded at 0.5 h, 10 µM [9]: 80%
logD [10]: < 2.5

C[C@@H](O)[C@H]1C(=O)N2C(C(=O)OCOC(=O)O[C@@H]3CCCCc4ccccc43)=C(S[C@@H]3CN[C@H](C(=O)N(C)C)C3)[C@H](C)[C@H]12
t1/2 [4]: 34 min
t1/2 [5]: 0.9 min
t1/2 [8]: 11 min
t1/2 [2]: 27 min

C[C@@H](O)[C@H]1C(=O)N2C(C(=O)OCOC(=O)OC3CCCc4ccccc4C3)=C(S[C@@H]3CN[C@H](C(=O)N(C)C)C3)[C@H](C)[C@H]12 (mixture of isomers)
t1/2 [4]: 23 min
t1/2 [5]: 1.9 min
Stability [6]: 96%
Stability [7]: 79%
t1/2 [8]: 21 min

C[C@@H](O)[C@H]1C(=O)N2C(C(=O)OCOC(=O)O[C@H]3CCCCc4ccccc43)=C(S[C@@H]3CN[C@H](C(=O)N(C)C)C3)[C@H](C)[C@H]12
Drug metabolism [11]: Active
Drug metabolism [12]: Active
t1/2 [4]: 44 min
t1/2 [5]: 1.3 min
t1/2 [1]: 32 min
t1/2 [8]: 9.3 min
t1/2 [2]: 28 min

C[C@@H](O)[C@H]1C(=O)N2C(C(=O)OCOC(=O)O[C@@H]3CCCc4ccccc43)=C(S[C@@H]3CN[C@H](C(=O)N(C)C)C3)[C@H](C)[C@H]12
t1/2 [1]: 0.96 min
t1/2 [2]: 1.5 min

CC(OC(=O)O[C@H]1CCCCc2ccccc21)OC(=O)C1=C(S[C@@H]2CN[C@H](C(=O)N(C)C)C2)[C@H](C)[C@@H]2[C@@H]([C@@H](C)O)C(=O)N12 (mixture of isomers)
t1/2 [1]: 80 min
t1/2 [8]: 18 min
t1/2 [2]: 64 min

CC(=O)N1C[C@@H](SC2=C(C(=O)OCOC(=O)O[C@H]3CCCCc4ccccc43)N3C(=O)[C@H]([C@@H](C)O)[C@H]3[C@H]2C)C[C@H]1C(=O)N(C)C
t1/2 [1]: 28 min
t1/2 [8]: 7 min
t1/2 [2]: 28 min

CC(C)OC(=O)OC(C)OC(=O)C1=C(S[C@@H]2CN[C@H](C(=O)N(C)C)C2)[C@H](C)[C@@H]2[C@@H]([C@@H](C)O)C(=O)N12 (some centres not stated)
half-life at 5000 µM [13]: 11 min
half-life at 5000 µM ([5]; Dunkin-Hartley): 1.4 min
Stability ([6]; 2 h): 92%
Stability ([7]; 2 h): 87%
half-life at 100 µM ([8]; simulated gastric fluid, pH 1.2): 9.8 min

C[C@@H](O)[C@H]1C(=O)N2C(C(=O)OCOC(=O)OC3CCc4ccccc4C3)=C(S[C@@H]3CN[C@H](C(=O)N(C)C)C3)[C@H](C)[C@H]12 (mixture of isomers)
t1/2 [4]: 8.1 min
t1/2 [5]: 1.7 min
Stability [6]: 93%
Stability [7]: 78%
t1/2 [8]: 14 min
